Data from ChEMBL document CHEMBL1152585, “Identification of small molecule regulators of the nuclear receptor HNF4alpha based on naphthofuran scaffolds” (Bioorg Med Chem, 2009).
Active and inactive are the calls of the source. The calls are words filed in the database; no cut-off is given here.

What was measured:
[1] = target: T1, Hepatocyte nuclear factor 4-alpha (Homo sapiens) (UniProt P41235); experiment: Agonist activity at human full length HNF4alpha nuclear receptor expressed in human HepG2/C3A cells co-transfected with LexADBD assessed as increase in transcriptional activity at 6.2 uM by beta-galactosidase one hybrid assay relative to control; format: functional, cell-based
T1 sequence (whole entry): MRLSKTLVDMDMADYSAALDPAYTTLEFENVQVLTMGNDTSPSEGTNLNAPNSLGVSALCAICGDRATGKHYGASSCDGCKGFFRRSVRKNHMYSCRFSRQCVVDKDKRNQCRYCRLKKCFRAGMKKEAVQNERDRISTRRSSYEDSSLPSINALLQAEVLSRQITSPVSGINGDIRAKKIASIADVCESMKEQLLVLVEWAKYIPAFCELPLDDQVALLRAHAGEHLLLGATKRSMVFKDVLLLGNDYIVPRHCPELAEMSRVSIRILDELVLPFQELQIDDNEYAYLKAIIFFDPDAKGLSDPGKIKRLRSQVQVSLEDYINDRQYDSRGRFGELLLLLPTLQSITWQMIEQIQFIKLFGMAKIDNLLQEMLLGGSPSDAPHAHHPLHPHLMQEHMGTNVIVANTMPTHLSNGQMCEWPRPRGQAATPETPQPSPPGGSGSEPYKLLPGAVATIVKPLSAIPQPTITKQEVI

[2] = target: T1, Hepatocyte nuclear factor 4-alpha (Homo sapiens); experiment: Stabilization of thermal denaturation-induced conformational change in human HNF4alpha nuclear receptor ligand binding domain assessed as change in transition temperature by thermofluor assay
Procedure, shortened: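 Human HNF4α LBD (aa 133–368), 6xHis-tagged, expressed in E. coli, purified under denaturing conditions, renatured and TEV-cleaved (apo). Protein at 0.3 mg/mL in 20 mM Tris-Cl pH 8.0, 100 mM NaCl, with 3× molar excess test compound and SYPRO Orange (20× working). Heated 20–90 °C at 1 °C/min. ΔTm = Tm − T0 against a water control; means of 3–6 independent experiments ± SE.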

[3] = Cytotoxicity against human HepG2/C3A cells after 48 hrs by MTT assay; format: functional, cell-based
[4] = target: T2, Hepatocyte nuclear factor 4-alpha (Homo sapiens, UniProt P41235); experiment: Agonist activity at human full length HNF4alpha nuclear receptor expressed in human HepG2/C3A cells co-transfected with LexADBD assessed as increase in transcriptional activity after 16 hrs by beta-galactosidase one hybrid assay; format: functional, cell-based
T2 sequence (P41235 whole entry): T1 sequence (whole entry)
Procedure, shortened: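 Yeast one-hybrid with LexA DNA-binding domain fusions of HNF4α (full length, AF-1-deleted, or LBD lacking F domain). Increasing compound concentrations applied to yeast for 16 h, then β-galactosidase assay. EC50 taken from the dose–response curves.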

[5] = target: T1, Hepatocyte nuclear factor 4-alpha (Homo sapiens); experiment: Agonist activity at human full length HNF4alpha nuclear receptor expressed in human HepG2/C3A cells co-transfected with LexADBD assessed as increase in transcriptional activity at 9.3 uM by beta-galactosidase one hybrid assay relative to control; format: functional, cell-based
[6] = target: T1, Hepatocyte nuclear factor 4-alpha (Homo sapiens); experiment: Agonist activity at human full length HNF4alpha nuclear receptor expressed in human HepG2/C3A cells co-transfected with LexADBD assessed as increase in transcriptional activity at 100 uM by beta-galactosidase one hybrid assay relative to control; format: functional, cell-based
[7] = target: T1, Hepatocyte nuclear factor 4-alpha (Homo sapiens); experiment: Agonist activity at human full length HNF4alpha nuclear receptor expressed in human HepG2/C3A cells co-transfected with LexADBD assessed as increase in transcriptional activity at 12.5 uM by beta-galactosidase one hybrid assay relative to control; format: functional, cell-based
[8] = tested on: HepG2/C3A; experiment: Enhancement of beta-galactosidase activity in human HepG2/C3A cells transfected with estrogen receptor assessed as increase in transcriptional activity after 16 hrs; format: functional, cell-based
[9] = tested on: HepG2/C3A; experiment: Enhancement of beta-galactosidase activity in human HepG2/C3A cells transfected with Gal4 assessed as increase in transcriptional activity after 16 hrs; format: functional, cell-based
[10] = tested on: HepG2/C3A; experiment: Enhancement of beta-galactosidase activity in human HepG2/C3A cells transfected with LexACOUP-TFII assessed as increase in transcriptional activity after 16 hrs; format: functional, cell-based
[11] = target: T1, Hepatocyte nuclear factor 4-alpha (Homo sapiens); experiment: Agonist activity at human HNF4alpha7 nuclear receptor LBDdetaF expressed in human HepG2/C3A cells co-transfected with LexADBD assessed as increase in transcriptional activity after 16 hrs by beta-galactosidase one hybrid assay; format: functional, cell-based
[12] = target: T1, Hepatocyte nuclear factor 4-alpha (Homo sapiens); experiment: Agonist activity at AF1 deleted human HNF4alpha7 nuclear receptor expressed in human HepG2/C3A cells co-transfected with LexADBD assessed as increase in transcriptional activity after 16 hrs by beta-galactosidase one hybrid assay; format: functional, cell-based
[13] = target: T1, Hepatocyte nuclear factor 4-alpha (Homo sapiens); experiment: Activation of HNFalpha transcriptional activity in human […] cells transfected with ApoB-luc assessed as activation of luciferase reporter gene after 24 hrs; format: cell-based
Procedure, shortened: (§1)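 HepG2C3A cells seeded at 6 × 10⁴/well in DMEM, transfected 24 h later (JetPEI) with 800 ng total DNA: 250 ng ApoB-Luc or ApoCIII-Luc reporter, 250 ng β-galactosidase plasmid, HNF4α expression vector. Treated 24 h (DMSO 0.5% control). Luciferase read in lysate supernatant and normalised to β-gal (4-MUG fluorescence, ex 365/em 450 nm). Fold induction vs DMSO. At least three independent experiments, in triplicate.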

[14] = target: T1, Hepatocyte nuclear factor 4-alpha (Homo sapiens); experiment: Activation of HNFalpha transcriptional activity in human […] cells transfected with ApoCIII-luc assessed as activation of luciferase reporter gene after 24 hrs; format: cell-based; procedure, shortened: as §1
[15] = target: T1, Hepatocyte nuclear factor 4-alpha (Homo sapiens); experiment: Agonist activity at human full length HNF4alpha nuclear receptor expressed in human HepG2/C3A cells co-transfected with LexADBD assessed as increase in transcriptional activity at 18.7 uM by beta-galactosidase one hybrid assay relative to control; format: functional, cell-based

With O=[N+]([O-])c1cc2c(ccc3cc(O)ccc32)o1 the fold change (FC) [1] was 11.1, the ΔTm [2] was 0.84 °C and the IC50 [3] was 5000 nM. For the same compound, the EC50 [4] was 1950 nM.
With COc1ccc2ccc3oc([N+](=O)[O-])cc3c2c1 the fold change (FC) [5] was 7.97, the IC50 [3] was 2280 nM and the EC50 [4] was 2330 nM.
In the case of NC(=O)c1cc2c(ccc3ccccc32)o1, the fold change (FC) [6] is reported as 2, the IC50 [3] is reported as greater than 5000 nM and the EC50 [4] is reported as greater than 100000 nM.
With O=[N+]([O-])c1oc2ccc3ccccc3c2c1CCO the fold change (FC) [7] was 4.58, the IC50 [3] was 2040 nM and the EC50 [4] was 1220 nM.
With O=[N+]([O-])c1cc2c(ccc3ccccc32)o1 the fold change (FC) [7] was 4.46, the IC50 [3] was 2510 nM and the EC50 [4] was 2090 nM.
In the case of COc1cc2ccccc2c2cc([N+](=O)[O-])oc12, the fold change (FC) [5] is reported as 6.6, the Activity [8] is reported as “inactive” and the Activity [9] is reported as “inactive”. The Activity [10] was “inactive”, the IC50 [3] was 4400 nM and the EC50 [4] was 1470 nM.
For COc1ccc2c(ccc3oc([N+](=O)[O-])cc32)c1, the fold change (FC) [5] was 8.05, the Activity [11] was “inactive” and the Activity [12] was “inactive”. The IC50 [3] was 2240 nM and the EC50 [4] was 2570 nM.
For Cc1c([N+](=O)[O-])oc2ccc3ccccc3c12, the Activity [13] was “Dose-dependent effect”, the Activity [14] was “Dose-dependent effect” and the fold change (FC) [15] was 5.51. The IC50 [3] was greater than 5000 nM and the EC50 [4] was 1280 nM.
